Laboratory results taken from ChEMBL document CHEMBL4665666, “Discovery and characterization of trypanocidal cysteine protease inhibitors from the 'malaria box'” (Eur J Med Chem, 2019).
Calls of active or inactive are those of the source. No cut-off for these calls is given here.

Tests used:
Cruzipain [1] = target: T1, Cruzipain (Trypanosoma cruzi, UniProt P25779); test: Inhibition of recombinant Trypanosoma cruzi cruzain using Z-FR-AMC as substrate and measured at 12 sec interval for 5 mins without preincubation by fluorimetric analysis
Procedure, shortened: (§1)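 Cruzain (recombinant, 1 nM) in 0.1 M sodium acetate pH 5.5 with 0.01% Triton X-100 and 1 mM β-mercaptoethanol; Z-FR-AMC 2.5 µM, read at 340/440 nm every 12 s for 5 min, with or without 10 min enzyme–compound pre-incubation. […] For mechanism and Ki, 0.3–20.0 µM substrate and five inhibitor levels were used, with Lineweaver-Burk plots.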

[2] = target: Cruzipain (Trypanosoma cruzi) (UniProt P25779); test: Inhibition of recombinant Trypanosoma cruzi cruzain at 10 uM preincubated with enzyme for 5 mins followed by substrate addition in absence of BSA relative to control
Procedure, shortened: (§2)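 For BSA sensitivity, compound was held 5 min with BSA (2 mg/mL in 0.001% Triton X-100), then 5 min with 1 nM cruzain, before substrate was added and activity monitored. Parallel runs omitted BSA under otherwise identical conditions.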

[3] = target: Cruzipain (Trypanosoma cruzi) (UniProt P25779); test: Inhibition of recombinant Trypanosoma cruzi cruzain at 10 uM preincubated for 10 mins in presence of 0.1% Triton X-100 relative to control
Procedure, shortened: (§3)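 To test detergent sensitivity, cruzain was pre-incubated 10 min at room temperature with compound with no Triton X-100, 0.01% or 0.1% Triton X-100. Cleavage of Z-FR-AMC was then followed at pH 5.5 in acetate buffer. Percent inhibition was compared across detergent levels.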

[4] = target: Cruzipain (Trypanosoma cruzi) (UniProt P25779); test: Inhibition of recombinant Trypanosoma cruzi cruzain at 5 uM using Z-FR-AMC as substrate and measured at 12 sec interval for 5 mins without preincubation by fluorimetric analysis relative to control
Procedure, shortened: (§4)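 Recombinant rhodesain or cruzain (1 nM) in 0.1 M sodium acetate pH 5.5, 0.01% Triton X-100, 1 mM β-mercaptoethanol. Compound at a single concentration, either without or after 10 min enzyme pre-incubation. Inhibition is relative to DMSO, with E-64 as positive control. Done in duplicate (primary screen) or triplicate.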

[5] = target: Cruzipain (Trypanosoma cruzi) (UniProt P25779); test: Inhibition of recombinant Trypanosoma cruzi cruzain at 5 uM using Z-FR-AMC as substrate preincubated for 10 mins followed by substrate addition and measured at 12 sec interval for 5 mins by fluorimetric analysis relative to control; details: time 15.0 min; procedure, shortened: as §4
[6] = target: Cruzipain (Trypanosoma cruzi) (UniProt P25779); test: Inhibition of recombinant Trypanosoma cruzi cruzain at 10 uM preincubated with BSA for 5 mins followed by incubation with enzyme for 5 mins followed by substrate addition relative to control; details: time 10.0 min; procedure, shortened: as §2
[7] = target: Rhodesain (Trypanosoma brucei rhodesiense) (UniProt Q95PM0); test: Inhibition of recombinant Trypanosoma brucei rhodesain expressed in Pichia pastoris at 5 uM using Z-FR-AMC as substrate and measured at 12 sec interval for 5 mins without preincubation by fluorimetric analysis relative to control; procedure, shortened: as §4
[8] = target: Rhodesain (Trypanosoma brucei rhodesiense) (UniProt Q95PM0); test: Inhibition of recombinant Trypanosoma brucei rhodesain expressed in Pichia pastoris at 5 uM using Z-FR-AMC as substrate preincubated for 10 mins followed by substrate addition and measured at 12 sec interval for 5 mins by fluorimetric analysis relative to control; details: time 15.0 min; procedure, shortened: as §4
[9] = system: Trypanosoma brucei rhodesiense; test: Trypanocidal activity against Trypanosoma brucei rhodesiense STI B900 assessed as reduction in parasite viability; assay type: functional, organism-based
[10] = target: Cruzipain (Trypanosoma cruzi) (UniProt P25779); test: Inhibition of recombinant Trypanosoma cruzi cruzain at 10 uM using Z-FR-AMC as substrate preincubated for 10 mins followed by substrate addition and measured at 12 sec interval for 5 mins by fluorimetric analysis relative to control; details: time 15.0 min
Procedure, shortened: as §4, with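 “pre-incubation. Z-FR-AMC 2.5 µM, read at 340/440 nm every 12 s for 5 min.” for “pre-incubation.”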

[11] = target: Rhodesain (Trypanosoma brucei rhodesiense) (UniProt Q95PM0); test: Inhibition of recombinant Trypanosoma brucei rhodesain expressed in Pichia pastoris at 10 uM using Z-FR-AMC as substrate and measured at 12 sec interval for 5 mins without preincubation by fluorimetric analysis relative to control
Procedure, shortened: as §4, with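 “pre-incubation. Z-FR-AMC 2.5 µM, read at 340/440 nm every 12 s for 5 min.” for “pre-incubation.”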

[12] = system: Trypanosoma brucei brucei; test: Trypanocidal activity against Trypanosoma brucei brucei Squib 427 assessed as reduction in parasite viability; assay type: functional, organism-based
[13] = target: Cruzipain (Trypanosoma cruzi) (UniProt P25779); test: Inhibition of recombinant Trypanosoma cruzi cruzain at 10 uM preincubated for 10 mins in absence of Triton X-100 relative to control; procedure, shortened: as §3
[14] = target: Rhodesain (Trypanosoma brucei rhodesiense) (UniProt Q95PM0); test: Inhibition of recombinant Trypanosoma brucei rhodesain expressed in Pichia pastoris at 10 uM using Z-FR-AMC as substrate preincubated for 10 mins followed by substrate addition and measured at 12 sec interval for 5 mins by fluorimetric analysis relative to control; details: time 15.0 min
Procedure, shortened: as §4, with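 “pre-incubation. Z-FR-AMC 2.5 µM, read at 340/440 nm every 12 s for 5 min.” for “pre-incubation.”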

[15] = target: Cruzipain (Trypanosoma cruzi) (UniProt P25779); test: Inhibition of recombinant Trypanosoma cruzi cruzain at 10 uM using Z-FR-AMC as substrate and measured at 12 sec interval for 5 mins without preincubation by fluorimetric analysis relative to control
Procedure, shortened: as §4, with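 “pre-incubation. Z-FR-AMC 2.5 µM, read at 340/440 nm every 12 s for 5 min.” for “pre-incubation.”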

[16] = target: Cruzipain (Trypanosoma cruzi) (UniProt P25779); test: Inhibition of recombinant Trypanosoma cruzi cruzain at 10 uM preincubated for 10 mins in presence of 0.01% Triton X-100 relative to control; procedure, shortened: as §3
Trypanosoma cruzi [17] = test: Trypanocidal activity against Trypanosoma cruzi Tulahuen C4 assessed as reduction in parasite viability; assay type: functional, organism-based
[18] = target: Cruzipain (Trypanosoma cruzi) (UniProt P25779); test: Inhibition of recombinant Trypanosoma cruzi cruzain at 100 uM preincubated with enzyme for 5 mins followed by substrate addition in absence of BSA relative to control; procedure, shortened: as §2
Trypanosoma cruzi [19] = test: Trypanocidal activity against Trypanosoma cruzi Y strain trypomastigotes infected in C57BL/6 mouse peritoneal macrophage assessed as reduction in number of trypomastigotes release at 50 uM and measured after day 3 to day 11 post-infection by Neubauer chamber method; assay type: functional, organism-based; details: time 11.0 day
Procedure, shortened: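 Thioglycolate-elicited peritoneal macrophages from female C57BL/6 mice, 2 × 10^5/well, infected 2 h at 37°C with Y strain trypomastigotes at 5:1 (parasite:cell) and washed. They were then held with compound (3.125–50 µM) or IFN-γ 100 ng/mL. Trypomastigotes released into the supernatant were counted in a Neubauer chamber at several days after infection. Three independent experiments, each in triplicate.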

[20] = target: Cruzipain (Trypanosoma cruzi) (UniProt P25779); test: Inhibition of recombinant Trypanosoma cruzi cruzain at 100 uM preincubated for 10 mins in presence of 0.01% Triton X-100 relative to control; procedure, shortened: as §3
[21] = target: Cruzipain (Trypanosoma cruzi) (UniProt P25779); test: Inhibition of recombinant Trypanosoma cruzi cruzain at 100 uM using Z-FR-AMC as substrate preincubated for 10 mins followed by substrate addition and measured at 12 sec interval for 5 mins by fluorimetric analysis relative to control; details: time 15.0 min
Procedure, shortened: as §4, with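 “pre-incubation. Z-FR-AMC 2.5 µM, read at 340/440 nm every 12 s for 5 min.” for “pre-incubation.”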

[22] = target: Rhodesain (Trypanosoma brucei rhodesiense) (UniProt Q95PM0); test: Inhibition of recombinant Trypanosoma brucei rhodesain expressed in Pichia pastoris at 100 uM using Z-FR-AMC as substrate and measured at 12 sec interval for 5 mins without preincubation by fluorimetric analysis relative to control
Procedure, shortened: (§5)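 Run with no pre-incubation or with 10 min enzyme-compound pre-incubation. Fluorescence read at 340/440 nm. Concentration was set by solubility under assay conditions. Inhibition is against DMSO, with E-64 as positive control; triplicate.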

Rhodesain = Rhodesain (Trypanosoma brucei rhodesiense, UniProt Q95PM0); test: Inhibition of recombinant Trypanosoma brucei rhodesain expressed in Pichia pastoris using Z-FR-AMC as substrate preincubated for 10 mins followed by substrate addition and measured at 12 sec interval for 5 mins by fluorimetric analysis
Procedure, shortened: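 Rhodesain (1 nM) with Z-FR-AMC (2.5 µM) in 0.1 M sodium acetate pH 5.5, 0.01% Triton X-100, 1 mM β-mercaptoethanol, with or without 10 min enzyme-compound pre-incubation. Fluorescence read at 340/440 nm. IC50 by four-parameter nonlinear regression from at least six concentrations in triplicate, with at least two independent runs. Mean ± SEM reported.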

[23] = target: Cruzipain (Trypanosoma cruzi) (UniProt P25779); test: Inhibition of recombinant Trypanosoma cruzi cruzain at 100 uM preincubated for 10 mins in absence of Triton X-100 relative to control; procedure, shortened: as §3
[24] = target: Rhodesain (Trypanosoma brucei rhodesiense) (UniProt Q95PM0); test: Inhibition of recombinant Trypanosoma brucei rhodesain expressed in Pichia pastoris at 100 uM using Z-FR-AMC as substrate preincubated for 10 mins followed by substrate addition and measured at 12 sec interval for 5 mins by fluorimetric analysis relative to control; details: time 15.0 min; procedure, shortened: as §5
[25] = target: Cruzipain (Trypanosoma cruzi) (UniProt P25779); test: Inhibition of recombinant Trypanosoma cruzi cruzain at 100 uM preincubated for 10 mins in presence of 0.1% Triton X-100 relative to control; procedure, shortened: as §3
[26] = target: Cruzipain (Trypanosoma cruzi) (UniProt P25779); test: Inhibition of recombinant Trypanosoma cruzi cruzain at 100 uM using Z-FR-AMC as substrate and measured at 12 sec interval for 5 mins without preincubation by fluorimetric analysis relative to control
Procedure, shortened: as §4, with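 “pre-incubation. Z-FR-AMC 2.5 µM, read at 340/440 nm every 12 s for 5 min.” for “pre-incubation.”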

Cruzipain [27] = target: T1, Cruzipain; test: Inhibition of recombinant Trypanosoma cruzi cruzain using Z-FR-AMC as substrate preincubated for 10 mins followed by substrate addition and measured at 12 sec interval for 5 mins by fluorimetric analysis; procedure, shortened: as §1
[28] = target: Cruzipain (Trypanosoma cruzi) (UniProt P25779); test: Inhibition of recombinant Trypanosoma cruzi cruzain at 100 uM preincubated with BSA for 5 mins followed by incubation with enzyme for 5 mins followed by substrate addition relative to control; details: time 10.0 min; procedure, shortened: as §2

Sequence of Cruzipain (Trypanosoma cruzi) (P25779 123-467 limits assumed): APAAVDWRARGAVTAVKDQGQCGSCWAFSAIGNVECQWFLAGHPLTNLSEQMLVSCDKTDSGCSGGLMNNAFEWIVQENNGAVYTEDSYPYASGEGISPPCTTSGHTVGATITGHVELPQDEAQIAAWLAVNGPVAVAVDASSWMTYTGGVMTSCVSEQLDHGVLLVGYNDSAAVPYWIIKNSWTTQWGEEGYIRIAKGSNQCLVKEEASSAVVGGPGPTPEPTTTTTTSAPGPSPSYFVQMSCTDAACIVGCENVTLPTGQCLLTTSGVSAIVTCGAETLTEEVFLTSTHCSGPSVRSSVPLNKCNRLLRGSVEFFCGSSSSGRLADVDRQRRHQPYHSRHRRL
Sequence of Rhodesain (Trypanosoma brucei rhodesiense) (Q95PM0 1-450): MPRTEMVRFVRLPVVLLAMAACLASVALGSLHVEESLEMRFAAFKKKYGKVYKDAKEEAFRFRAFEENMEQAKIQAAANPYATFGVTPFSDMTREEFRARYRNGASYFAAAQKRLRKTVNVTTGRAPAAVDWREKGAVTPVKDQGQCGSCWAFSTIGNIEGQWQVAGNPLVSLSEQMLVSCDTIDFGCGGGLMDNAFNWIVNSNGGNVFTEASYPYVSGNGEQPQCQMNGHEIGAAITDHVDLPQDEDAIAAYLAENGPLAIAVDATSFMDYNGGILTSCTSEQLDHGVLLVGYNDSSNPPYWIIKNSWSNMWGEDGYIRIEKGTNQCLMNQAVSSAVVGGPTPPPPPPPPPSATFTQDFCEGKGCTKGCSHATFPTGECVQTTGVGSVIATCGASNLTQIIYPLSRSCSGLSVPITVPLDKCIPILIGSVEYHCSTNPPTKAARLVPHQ
T1 sequence (P25779 whole entry): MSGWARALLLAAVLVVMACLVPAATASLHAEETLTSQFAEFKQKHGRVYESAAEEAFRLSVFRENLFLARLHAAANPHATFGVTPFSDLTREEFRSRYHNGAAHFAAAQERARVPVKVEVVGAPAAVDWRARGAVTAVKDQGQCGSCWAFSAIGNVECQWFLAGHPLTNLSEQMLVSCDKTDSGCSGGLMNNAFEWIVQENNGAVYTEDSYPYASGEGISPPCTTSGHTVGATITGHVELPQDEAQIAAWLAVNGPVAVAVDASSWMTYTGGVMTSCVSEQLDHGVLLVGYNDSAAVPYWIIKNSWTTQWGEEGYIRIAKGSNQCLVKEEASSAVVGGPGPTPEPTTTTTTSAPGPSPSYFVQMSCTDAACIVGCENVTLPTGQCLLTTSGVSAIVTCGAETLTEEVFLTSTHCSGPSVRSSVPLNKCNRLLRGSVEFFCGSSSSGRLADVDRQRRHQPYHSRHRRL
Sequence of Rhodesain (Q95PM0 whole entry): as the sequence (Q95PM0 1-450) above

Row | Compound | inhibition [4] [%] | inhibition [5] [%] | inhibition [7] [%] | inhibition [8] [%] | inhibition [10] [%] | inhibition [11] [%] | IC50 [12] [µM] | inhibition [14] [%] | inhibition [15] [%] | IC50 (Trypanosoma cruzi [17]) [µM] | also measured
1 | CCOc1cccc(C(=O)Nc2ccc(-c3nc4ccccc4[nH]3)cc2)c1 | 88.1 | 72.7 | 53.7 | 75.6 | 100 | 46 | 32 | 100 | 89 | 32 | IC50 (Cruzipain [1]): 2.6 µM; inhibition [2]: 97.9%; inhibition [3]: 34.6%; inhibition [6]: 16%; IC50 [9]: 32 µM; inhibition [13]: 100%; inhibition [16]: 100%
2 | COCCNC(=O)c1ccc(OC2CCN(Cc3ccc(F)c(F)c3)CC2)c(Cl)c1 | 42 | 74.5 | 42.1 | 83.8 | 66 | 14 | 32 | 81 | 18 | 32 | inhibition [18]: 79.9%; Activity (Trypanosoma cruzi [19]): Active; inhibition [20]: 68.2%; inhibition [21]: 78%; inhibition [22]: 63%; IC50 (Rhodesain): 9 µM; inhibition [23]: 98.3%; inhibition [24]: 75%; inhibition [25]: 78.6%; inhibition [26]: 29%; IC50 (Cruzipain [27]): 5 µM; inhibition [28]: 64.7%
